The source of these data is ChEMBL document CHEMBL4513216, “Probing the Open Global Health Chemical Diversity Library for Multistage-Active Starting Points for Next-Generation Antimalarials” (ACS Infect Dis, 2020).

A short description of this data set: Toxicity liver stage against HepG2, at 10uM. In kind it is cell-based. Further details: test concentration 10 uM, cell line HepG2-A16-CD81EGFP. The note with it: human, HepG2-A16-CD81EGFP cells; read-out: INHIBITION
The method, boiled down:
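Uninfected HepG2-A16-CD81EGFP cells, 3 × 10^3 per well, 1536-well, plated on prespotted compound at 10 μM final, parasite-free screening media added to match infected plates; puromycin 10 μM positive, DMSO 0.5% negative; run in parallel with 48 h PbLuc assay at 37 °C, 5% CO2; viability by CellTiter-Glo luminescence, normalized to controls.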

Regarding `N#Cc1ccc(NCc2cccc(OCC3CCCO3)c2)nc1` (stereo unspecified), the cytotoxicity at 10 µM was 1.25%.

In the case of `CC(C)c1noc(CNc2cccc(-c3nnnn3C)c2)n1`, the cytotoxicity at 10 µM was -5.47%.

Turning to `CCCn1cnnc1CNC1CSCCSC1`, the cytotoxicity at 10 µM is -7.31%.

As for `Cc1nnc(C(C)Nc2cccc(COCCc3ccccc3)c2)o1` (stereo unspecified), the cytotoxicity at 10 µM was -3.51%.

Regarding `O=C(NCCc1c[nH]cn1)C1CCCN(Cc2ccco2)C1` (stereo unspecified), the cytotoxicity at 10 µM is -0.123%.

Turning to `CN1CCOC(CNCCCOc2ccc(C#N)cc2)C1` (stereo unspecified), the cytotoxicity at 10 µM worked out at 6.91%.

Turning to `O=C(C[C@@H]1COC[C@H]2CN(CC3CC3)C[C@@H]12)NCc1cccnc1`, the cytotoxicity at 10 µM came to 9.21%.

With `O=C(CC1CC1)N1CC[C@H]2OCC[C@@]2(COc2ncccc2F)C1`, the cytotoxicity at 10 µM is -134%.

Take `O=C1NCC(C(=O)NCc2ccccc2CN2CCOCC2)N1` (stereo unspecified): the cytotoxicity at 10 µM was 3.64%.

With `CS(=O)(=O)c1nccn1Cc1ccc(F)cc1Cl`, the cytotoxicity at 10 µM was -4.99%.

For the compound `COc1ccc(-c2c[nH]c(C3CC(=O)N(CC(C)C)C3)n2)cc1` (stereo unspecified), the cytotoxicity at 10 µM came to 5.35%.

`Cc1ccc(C)n1-c1c(C(=O)NCC(C)Cn2cccn2)cnn1C` (stereo unspecified): the cytotoxicity at 10 µM was 13.8%.

`Cn1cc(NC(=O)CNC(=O)N2CCN(c3cccc(Cl)c3)CC2)cn1`: the cytotoxicity at 10 µM stood at 2.93%.

With `Cc1sc2ncnc(N3CCCC3Cn3cccn3)c2c1C` (stereo unspecified), the cytotoxicity at 10 µM stood at 2.62%.

`CCS(=O)(=O)N1CCC(n2nc(-c3cc(C)oc3C)ccc2=O)CC1`: the cytotoxicity at 10 µM worked out at 8.82%.

Turning to `CN(CC1CCCO1)C1CCN(CCc2ccccn2)CC1` (stereo unspecified), the cytotoxicity at 10 µM is -5.6%.

As to `Cc1ccc(C(=O)N2CCCC(Nc3ccc(F)cc3)C2)cc1` (stereo unspecified), the cytotoxicity at 10 µM was -3.53%.

With `O=C(NCCc1ccccc1)N1CCCCC1C1OCCO1` (stereo unspecified), the cytotoxicity at 10 µM was -45.2%.

In the case of `CCn1c(C2CCCN(S(=O)(=O)C3CC3)C2)nn(CCN(C)C)c1=O` (stereo unspecified), the cytotoxicity at 10 µM is 0.522%.

As for `NC(=O)CC1CC2(CCNCC2)c2cc(F)ccc21` (stereo unspecified), the cytotoxicity at 10 µM was -107%.

`Cc1nc2ccc(C(=O)N3CCn4c(nnc4C4CC4)C3)cc2nc1C`: the cytotoxicity at 10 µM is -3.22%.

Regarding `Cc1nn(C)c(C)c1OCC(=O)NCC(O)c1ccccc1F` (stereo unspecified), the cytotoxicity at 10 µM came out at 0.621%.

Regarding `COc1cccc(N2CCN(C(=O)c3noc4c3CCCCC4)CC2)c1`, the cytotoxicity at 10 µM is 9.4%.

In the case of `Cc1nnc(N2CCCC3(CN(Cc4nccn4C)CCO3)C2)o1` (stereo unspecified), the cytotoxicity at 10 µM is -6.83%.

Turning to `CCOCC1CN(C(=O)c2cccnc2)Cc2cnn(C)c21` (stereo unspecified), the cytotoxicity at 10 µM is -1.28%.

As to `O=C(CCc1cc2n(n1)CCN(Cc1ccncc1)C2)N1CCCC1`, the cytotoxicity at 10 µM is -7.97%.

Turning to `Cc1ccc(NC(=O)C2CSCN2C(=O)c2cnccn2)cc1C` (stereo unspecified), the cytotoxicity at 10 µM is -8.3%.

In the case of `CN(C)c1nc2c(c(N3CCCC4(CC3)CNC(=O)O4)n1)CCCC2` (stereo unspecified), the cytotoxicity at 10 µM is -1.07%.

Take `Cc1nc(CN2CCN(c3cc(CCN)ncn3)CC2)cs1`: the cytotoxicity at 10 µM is -145%.

As to `CC(C)Nc1cccc(CNC(=O)N2CCCC2)c1`, the cytotoxicity at 10 µM is 1.98%.

In the case of `Cc1cnn(CCCn2ncc(N3CCC(CN)C3)cc2=O)c1` (stereo unspecified), the cytotoxicity at 10 µM is -48.2%.

Take `CCn1c(CC2CCN(C(=O)c3cc(CC(C)C)on3)CC2)n[nH]c1=O`: the cytotoxicity at 10 µM is -2.7%.

As to `CC(C)(C)Cc1noc2ncc(C(=O)N3CCC3)cc12`, the cytotoxicity at 10 µM came out at 7.28%.

As for `Cc1nc(CCNC(=O)NCC(O)c2cccc(Cl)c2)cs1` (stereo unspecified), the cytotoxicity at 10 µM amounted to 14%.

In the case of `CC(C)(C)c1cc(CNC(=O)c2cc(COc3ccccc3)[nH]n2)[nH]n1`, the cytotoxicity at 10 µM worked out at 8.28%.

For `O=C(NCC1CC[C@@]2(CNCCOC2)O1)c1cccnc1` (stereo partly specified), the cytotoxicity at 10 µM came out at 2.32%.

As to `CCN1CC2(CC1=O)CN(C(=O)c1ccco1)CCN(C(=O)C(C)C)C2` (stereo unspecified), the cytotoxicity at 10 µM is -9.16%.

For the compound `COc1ccc(C#N)cc1CSCCN1CCOCC1`, the cytotoxicity at 10 µM was 6.14%.

As to `Cc1[nH]c2nc(CNc3ccccc3Cl)nn2c(=O)c1C`, the cytotoxicity at 10 µM is -1.29%.

Turning to `c1ccc(CCN2CCn3cc(Cn4cccn4)nc3C2)cc1`, the cytotoxicity at 10 µM was -1.98%.

On to `O=C(CCn1cccn1)N1CC[C@@H](c2ccc3ccccc3c2)[C@H](O)C1`, for which the cytotoxicity at 10 µM was 2.03%.

Consider `CCc1ccccc1OC1CN(C(=O)c2cccs2)C1`, for which the cytotoxicity at 10 µM was found to be 13.7%.

With `CC(C)c1noc(CCCC(=O)N2CCN(S(C)(=O)=O)CC2)n1`, the cytotoxicity at 10 µM was -15.7%.

Consider `COc1ccc(NC(=O)N(C)Cc2ccsc2)cn1`, for which the cytotoxicity at 10 µM is -2.36%.

Consider `Cc1cnn(CC2CCCN2C(=O)CCc2ccc3c(c2)OCO3)c1` (stereo unspecified), for which the cytotoxicity at 10 µM is -19%.

Turning to `c1cc(-c2c[nH]c([C@@H]3COCCN3Cc3ncc[nH]3)n2)ccn1`, the cytotoxicity at 10 µM is 4.99%.

For the compound `Cc1ccc(C)c(CC(=O)Nc2cccc(C(=O)N(C)C)n2)c1`, the cytotoxicity at 10 µM is -6.56%.

Consider `COc1ccc(-c2nnc(SC(C)C(=O)NC3CCCC3)[nH]2)c(OC)c1` (stereo unspecified), for which the cytotoxicity at 10 µM came to 36.4%.

Turning to `COCCNC(=O)c1ccc2c(=O)n3c(nc2c1)CCCC3`, the cytotoxicity at 10 µM was found to be 10%.

`Cc1nn(C(C)(C)C)c(C)c1C(=O)NCC1(C(N)=O)CCOCC1`: the cytotoxicity at 10 µM came out at 3.28%.

Consider `COc1cccc2ccc(N3CCC(O)(C(=O)O)CC3)nc12`, for which the cytotoxicity at 10 µM was found to be 3.13%.

For `O=C(c1cc(C2CC2)on1)N1C[C@H]2CC[C@](O)(c3ccc(F)cc3)[C@H]2C1`, the cytotoxicity at 10 µM turned out to be 3.94%.

As to `CC(=O)Nc1nc(CN2CCn3c(nnc3C(C)C)C2)cs1`, the cytotoxicity at 10 µM was -2.17%.

For `NC(=O)COc1ccc(CNCc2ccc(F)c(F)c2)cc1`, the cytotoxicity at 10 µM was -15.2%.

Take `COC(=O)C(NC(=O)C1CC1)c1cc(F)ccc1F` (stereo unspecified): the cytotoxicity at 10 µM is -4.64%.

On to `COc1cccc(CNC(=O)c2nc3c(o2)CN(S(C)(=O)=O)C3)c1`, for which the cytotoxicity at 10 µM stood at 8.65%.

As for `COc1ccc(OC)c(CN(C(=O)c2ccc(C)[nH]c2=O)C2CC2)c1`, the cytotoxicity at 10 µM is -1.59%.

Consider `COC(=O)CC1CSCCN1C(=O)CCc1c(C)nn(C)c1C` (stereo unspecified), for which the cytotoxicity at 10 µM is -2.65%.

Consider `Cc1cc(C)n(CC(=O)N2CCCCC2CCc2cccs2)c(=O)n1` (stereo unspecified), for which the cytotoxicity at 10 µM was found to be 6.93%.

In the case of `CSCC(CCO)NC(=O)Nc1ccc(Br)cc1` (stereo unspecified), the cytotoxicity at 10 µM is -12.2%.

`Cc1cnc(CC2COCCN(C(=O)c3cncs3)C2)cn1` (stereo unspecified): the cytotoxicity at 10 µM turned out to be 3.65%.

In the case of `Cc1noc(C2(C)CCCN(C(=O)c3cccnc3)C2)n1` (stereo unspecified), the cytotoxicity at 10 µM was -13.4%.

As to `Cc1nn(C)c(N2CCCN(C)CC2)c1CNC(=O)CCC(C)C`, the cytotoxicity at 10 µM was -1.08%.

`Cc1[nH]ccc1C(=O)N1CCC2(CC1)c1nc[nH]c1CCN2CC(C)C`: the cytotoxicity at 10 µM worked out at 7.31%.

For `Cc1cccc(C(=O)N2C[C@@H](C)[C@@]3(CCN(c4ccsc4)C3=O)C2)n1`, the cytotoxicity at 10 µM is -78.9%.

As for `CC1(C)[C@H](Cc2cc(CN3CCCCC3)on2)C[C@@H]1NC(=O)C1CC1`, the cytotoxicity at 10 µM was -8.17%.

`O=S(=O)(c1ccc(F)cc1)N1CCCC1c1cc[nH]n1` (stereo unspecified): the cytotoxicity at 10 µM is -5.94%.

With `Cc1noc(C)c1CN1C[C@@H]2CC(F)(F)C[C@@H]2C1`, the cytotoxicity at 10 µM was -2.58%.

Take `CN1CCOC(C(=O)Nc2ccc3[nH]nnc3c2)C1` (stereo unspecified): the cytotoxicity at 10 µM amounted to 6.77%.

In the case of `c1cnc(N2CCO[C@H]3CN(Cc4csnn4)C[C@H]32)nc1`, the cytotoxicity at 10 µM is -70.7%.

Take `COCCC(=O)N1CCCC1c1csc(Nc2ncccn2)n1` (stereo unspecified): the cytotoxicity at 10 µM was -4.33%.
